Among the data in ChEMBL document CHEMBL4251573, “Synthesis and biological evaluation of N-substituted 3-oxo-1,2,3,4-tetrahydro-quinoxaline-6-carboxylic acid derivatives as tubulin polymerization inhibitors” (Eur J Med Chem, 2018) are IC50, Activity and inhibition values, retold here.

Calls of active or inactive are those of the source. No cut-off for these calls is given here.

For one test, the system named is HeLa. As to the kind of experiment: Antiproliferative activity against human HeLa cells after 72 hrs by MTT assay. Format: functional, cell-based. An outline of the steps:
(§1)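 HeLa and SMMC-7721 cells in log phase were seeded at 4000-6000 cells/well. After 24 h, quadruplicate wells were treated with a series of concentrations for 72 h. DMSO stocks were 5 mmol/L, with final DMSO below 0.1%. MTT (10 mg/mL in PBS) was added for 4 h, medium replaced with DMSO, and OD read at 490 nm. IC50 came from at least five concentrations; mean and SD of at least three independent experiments.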
For orientation: Tetrazolium dyes change colour on reduction, which living cells bring about.

Another test concerns K562. As to the kind of experiment: Antiproliferative activity against human K562 cells after 72 hrs by MTT assay. It counts as functional, cell-based. The settings on record: K562, 72 h. An outline of the steps: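 K562 cells were grown in RPMI 1640 with 10% FBS at 37 °C in 5% CO2, then seeded at 4000-6000 cells/well. Quadruplicate wells were exposed to drug for 72 h, with final DMSO below 0.1%. After 4 h with MTT, solubilizer (10% SDS, 5% isobutyl alcohol, 0.01 M HCl) was added for 12 h, then OD read at 490 nm. IC50 came from at least five concentrations; mean and SD of at least three experiments.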

In the next test the test system is SMMC-7721. Kind of test: Antiproliferative activity against human SMMC7721 cells after 72 hrs by MTT assay. Format: functional, cell-based. The note with it: SMMC-7721, 72 h. The method in brief:
as §1

For a further test, the species on record is Sus scrofa. As to the kind of experiment: Competitive binding affinity to porcine brain tubulin at 0.1 to 10 uM preincubated for 1 hr followed by colchicine addition measured after 1 hr by fluorescence assay. The method in brief: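 Tubulin (4 μM) in 80 mM PIPES pH 6.9, 2 mM MgCl2 and 0.5 mM EGTA was preincubated 1 h at 37 °C with 0.1, 1, 5 or 10 μM test agent, with DMSO as control. Colchicine (10 μM) was then added for another 1 h at 37 °C. Tubulin-colchicine fluorescence was read at ex 340/em 435 nm and normalized to DMSO; at least three replicates, mean ± SD.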

The target in the next test is Tubulin (Homo sapiens) (UniProt P68371+Q9H4B7+P0DPH7+P68366+Q13509+Q71U36+P04350+Q3ZCM7+P07437+P68363+Q9BQE3+Q6PEY2+Q13885+Q9BVA1+Q9BUF5). As to the kind of experiment: Inhibition of tubulin (unknown origin) polymerization at 20 uM after 40 mins by fluorescence assay. It counts as protein-complex assay. The method in brief:
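Polymerization was run with a fluorescence kit. Compound, in duplicate, was warmed 1 min at 37 °C before adding cold tubulin mix (2 mg/mL tubulin, 80 mM PIPES pH 6.9, 2.0 mM MgCl2, 0.5 mM EGTA, 1.0 mM GTP, 15% glycerol). Fluorescence was read at ex 360/em 450 nm every minute for 1 h at 37 °C and scored at 40 min against 0.1% DMSO vehicle.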

As usually defined, the IC50 is the concentration at which inhibition is half-maximal. A lower IC50 goes with greater potency. `COC(=O)c1ccc2c(c1)NC(=O)CN2C(=O)Cc1cc(OC)c(OC)c(OC)c1`: the half-maximal inhibitory concentration (IC50) with HeLa came out at 39.4 µM; with K562, 45.3 µM; in the test with SMMC-7721, 9.1 µM.

For `COc1cccc2c1C(=O)c1c(O)c3c(c(O)c1C2=O)C[C@@](O)(C(=O)CO)C[C@@H]3O[C@H]1C[C@H](N)[C@H](O)[C@H](C)O1` [DOXORUBICIN], the IC50 with K562 is 0.89 µM; with SMMC-7721, 1.59 µM.

For the compound `COc1ccc(C(=O)N2CC(=O)Nc3cc(C(=O)N4CCOCC4)ccc32)cc1OC`, the values for the IC50 with HeLa, in the test with K562 and in the test with SMMC-7721 were 34.9 µM, greater than 50 µM and 34.9 µM, respectively.

Regarding `COC(=O)c1ccc2c(c1)NC(=O)CN2C(=O)c1ccc(OC)cc1`, the results for the IC50 in the test with HeLa, with K562 and in the test on SMMC-7721 were 8.28 µM, 7.72 µM and 5.4 µM, respectively.

With `COc1cc(CN2CC(=O)Nc3cc(C(=O)O)ccc32)cc(OC)c1OC`, the IC50 in the test on HeLa came out at 32.2 µM; in the test with K562, 35.9 µM; in the test with SMMC-7721, 39 µM.

`COC(=O)c1ccc2c(c1)NC(=O)CN2Cc1ccc(OC)cc1`: the figures for the IC50 in the test with HeLa, with K562 and with SMMC-7721 were 16.4 µM, 43.2 µM and 12.5 µM, respectively.

`COC(=O)c1ccc2c(c1)NC(=O)CN2C(=O)c1ccc(F)cc1`: the IC50 with HeLa amounted to 15.9 µM; in the test with K562, 9.8 µM; in the test on SMMC-7721 it was 7.69 µM.

In the case of `COc1cc(C(=O)N2CC(=O)Nc3cc(C(=O)Nc4ccccc4)ccc32)cc(OC)c1OC`, the IC50 in the test on HeLa is 26.4 µM; in the test on K562, greater than 50 µM; in the test on SMMC-7721, 37.9 µM.

As to `COC(=O)c1ccc2c(c1)NC(=O)CN2Cc1ccc(OC)c(OC)c1`, the IC50 came out at 38.1 µM in the test on HeLa, 43.6 µM in the test with K562 and 33.2 µM in the test with SMMC-7721.

`CCCCNC(=O)c1ccc2c(c1)NC(=O)CN2C(=O)c1ccc(OC)c(OC)c1`: the half-inhibitory concentration (IC50) in the test with HeLa, with K562 and in the test on SMMC-7721 was greater than 50 µM in each case.

For the compound `COc1cc(CN2CC(=O)Nc3cc(C(=O)NC4CCCCC4)ccc32)cc(OC)c1OC`, the IC50 in the test with HeLa worked out at 41.8 µM; in the test with K562, 42.6 µM; in the test on SMMC-7721, 28 µM.

For the compound `CCCCNC(=O)c1ccc2c(c1)NC(=O)CN2C(=O)c1cc(OC)c(OC)c(OC)c1`, the IC50 with HeLa is greater than 50 µM; in the test on K562, greater than 50 µM; in the test on SMMC-7721 it was 43.1 µM.

As to `CCCCNC(=O)c1ccc2c(c1)NC(=O)CN2Cc1cc(OC)c(OC)c(OC)c1`, the IC50 with HeLa came out at 37.5 µM; in the test with K562 it was 43 µM; in the test on SMMC-7721, 39.7 µM.

On to `CC(=O)O[C@H]1C(=O)[C@@]2(C)[C@H]([C@H](OC(=O)c3ccccc3)[C@]3(O)C[C@H](OC(=O)[C@H](O)[C@@H](NC(=O)c4ccccc4)c4ccccc4)C(C)=C1C3(C)C)[C@]1(OC(C)=O)CO[C@@H]1C[C@@H]2O`, for which, in the test filed under Sus scrofa, the outcome was inactive.

For `COC(=O)c1ccc2c(c1)NC(=O)CN2C(=O)c1ccc(OC)c(OC)c1`, the IC50 was found to be 1.42 µM with HeLa, 3 µM with K562 and 1.32 µM in the test with SMMC-7721. The inhibition result on Tubulin (Homo sapiens) was “Active”.

In the case of `COC(=O)c1ccc2c(c1)NC(=O)CN2Cc1cc(OC)c(OC)c(OC)c1`, the IC50 with HeLa was determined as 2.76 µM; with K562 it was 3.42 µM; in the test on SMMC-7721 it was 2.69 µM. In addition, the inhibition entry on Tubulin (Homo sapiens) is “Active”.

Consider `COc1ccc(C(=O)N2CC(=O)Nc3cc(C(=O)Nc4ccccc4)ccc32)cc1OC`, for which the IC50 in the test with HeLa amounted to 24.9 µM; in the test on K562, 42.9 µM; in the test on SMMC-7721, 34.4 µM.

`COc1ccc(/C=C\c2cc(OC)c(OC)c(OC)c2)cc1O` [COMBRETASTATIN A4]: the IC50 is 0.013 µM in the test with K562 and 0.0038 µM with SMMC-7721.

For the compound `COc1cc(C(=O)N2CC(=O)Nc3cc(C(=O)NC4CCCCC4)ccc32)cc(OC)c1OC`, the IC50 in the test with HeLa is greater than 50 µM; in the test on K562 it was greater than 50 µM; in the test on SMMC-7721, 40.6 µM.

With `COc1cc(C(=O)N2CC(=O)Nc3cc(C(=O)N4CCOCC4)ccc32)cc(OC)c1OC`, the results for the IC50 in the test on HeLa, in the test with K562 and with SMMC-7721 were greater than 50 µM, greater than 50 µM and 39.2 µM, respectively.
